Data taken from ChEMBL document CHEMBL3576866, “Discovery of a Cyclic Boronic Acid β-Lactamase Inhibitor (RPX7009) with Utility vs Class A Serine Carbapenemases” (J Med Chem, 2015).

Legend:
Mus musculus = assay: Toxicity in Swiss webster neutropenic mouse lung infection model up to 1000 mg/kg, administered every 2 hrs starting at 2 hrs; assay type: organism-based; conditions: in vivo
[1] = Half life in human at 1 g administered as 3 hrs of infusion; assay type: ADME, organism-based; conditions: in vivo, iv
[2] = target: T1, Class A carbapenemase (Enterobacter cloacae) (UniProt A7WP95); assay: Inhibition of Enterobacter cloacae ECL1061 KPC-3 assessed as cefepime MIC at 4 ug/ml by broth microdilution method
T1 sequence (whole entry): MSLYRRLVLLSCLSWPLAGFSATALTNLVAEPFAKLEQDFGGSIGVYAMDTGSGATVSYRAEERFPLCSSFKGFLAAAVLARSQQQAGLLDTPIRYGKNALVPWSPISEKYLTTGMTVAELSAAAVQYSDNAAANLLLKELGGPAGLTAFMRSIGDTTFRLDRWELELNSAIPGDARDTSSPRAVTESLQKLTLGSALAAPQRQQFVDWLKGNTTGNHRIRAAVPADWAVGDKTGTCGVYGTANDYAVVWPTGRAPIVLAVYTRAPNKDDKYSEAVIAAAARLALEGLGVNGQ

[3] = target: Beta-lactamase TEM (Enterobacter cloacae) (UniProt Q6W9J1); assay: Inhibition of Enterobacter cloacae ECL1058 TEM-1 assessed as imipenem MIC at 4 ug/ml by broth microdilution method
Beta-lactamase TEM (Enterobacter cloacae), sequence (Q6W9J1 as listed by the source): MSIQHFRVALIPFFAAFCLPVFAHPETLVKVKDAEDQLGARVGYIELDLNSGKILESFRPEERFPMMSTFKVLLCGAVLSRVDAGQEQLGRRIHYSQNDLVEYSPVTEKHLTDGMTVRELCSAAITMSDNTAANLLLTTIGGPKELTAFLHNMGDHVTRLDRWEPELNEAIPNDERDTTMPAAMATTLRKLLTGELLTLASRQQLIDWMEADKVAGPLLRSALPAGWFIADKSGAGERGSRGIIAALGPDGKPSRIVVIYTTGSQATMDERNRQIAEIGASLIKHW

Klebsiella pneumoniae [4] = assay: Inhibition of Klebsiella pneumoniae KP1088 SHV-11 assessed as meropenem MIC at 4 ug/ml by broth microdilution method
Summary of the method: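 CLSI broth microdilution (M07-A9, 2012) against the clinical K. pneumoniae isolate. Carbapenem MICs were read alone and with 9f held at a fixed 4 μg/mL.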

[5] = target: Beta lactamase TEM-1 (Klebsiella pneumoniae) (UniProt Q7B899); assay: Inhibition of Klebsiella pneumoniae KP1084 TEM-1 assessed as imipenem MIC at 4 ug/ml by broth microdilution method
Beta lactamase TEM-1 (Klebsiella pneumoniae), sequence (Q7B899 as listed by the source): as the sequence (Q6W9J1 as listed by the source) above

Klebsiella pneumoniae [6] = assay: Inhibition of Klebsiella pneumoniae KP1004 KPC-2 assessed as imipenem MIC at 4 ug/ml by broth microdilution method
Summary of the method: (§1)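 CLSI broth microdilution (M07-A9, 2012) MIC of the carbapenem against clinical serine carbapenemase-producing strain, tested alone and with the inhibitor held at a fixed 4 μg/mL.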

Klebsiella pneumoniae [7] = assay: Inhibition of Klebsiella pneumoniae KP1082 KPC-2 assessed as biapenem MIC at 4 ug/ml by broth microdilution method; summary of the method: as §1
[8] = Cmax in human at 1 g administered as 3 hrs of infusion; assay type: ADME, organism-based; set-up: dose 1 g; conditions: in vivo, iv
[9] = Inhibition of Escherichia coli recombinant TEM-10 assessed as substrate nitrocefin degradation preincubated for 10 mins followed by substrate addition measured every 10 secs for 10 mins by spectrophotometric analysis
Summary of the method: (§2)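 β-Lactamases purified from overexpressing recombinant E. coli. Enzyme preincubated with inhibitor at varying concentrations for 10 min at room temperature in 50 mM Na phosphate pH 7.0, 0.1 mg/mL BSA. Then 50 μM nitrocefin (final) added and cleavage read at 490 nm every 10 s for 10 min. Ki derived by the Waley method.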

Enterobacter cloacae [10] = assay: Inhibition of Enterobacter cloacae EC1010 CMY-6 assessed as cefepime MIC at 4 ug/ml by broth microdilution method
Summary of the method: (§3)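 CLSI broth microdilution (M07-A9) against clinical strains expressing serine β-lactamases.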

[11] = target: Beta lactamase TEM-1 (Klebsiella pneumoniae) (UniProt Q7B899); assay: Inhibition of Klebsiella pneumoniae KP1084 TEM-1 assessed as ertapenem MIC at 4 ug/ml by broth microdilution method; summary of the method: as §1
Escherichia coli = assay: Inhibition of Escherichia coli EC1009 TEM-10 assessed as cefepime MIC at 4 ug/ml by broth microdilution method; summary of the method: as §3
[12] = target: Beta-lactamase (Klebsiella pneumoniae) (UniProt Q93LQ9); assay: Inhibition of Klebsiella pneumoniae KP1084 KPC-3 assessed as meropenem MIC at 4 ug/ml by broth microdilution method; summary of the method: as §1
Beta-lactamase (Klebsiella pneumoniae), sequence (Q93LQ9 as listed by the source): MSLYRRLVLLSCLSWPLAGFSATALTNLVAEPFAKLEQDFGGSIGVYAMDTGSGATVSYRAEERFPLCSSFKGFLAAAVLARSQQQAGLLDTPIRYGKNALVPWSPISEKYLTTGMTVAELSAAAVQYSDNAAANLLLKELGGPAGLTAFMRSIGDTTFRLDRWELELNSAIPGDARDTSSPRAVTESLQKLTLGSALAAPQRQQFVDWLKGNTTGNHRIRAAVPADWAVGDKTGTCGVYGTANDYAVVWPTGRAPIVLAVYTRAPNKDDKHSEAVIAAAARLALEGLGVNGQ

[13] = Volume of distribution in rat at 300 mg/kg, iv administered as 0.5 hrs infusion by HPLC-MS method; assay type: ADME, organism-based; conditions: in vivo
Enterobacter cloacae [14] = assay: Inhibition of Enterobacter cloacae ECL1058 SHV-11 assessed as imipenem MIC at 4 ug/ml by broth microdilution method
[15] = target: T1, Class A carbapenemase (Enterobacter cloacae); assay: Inhibition of Enterobacter cloacae ECL1058 KPC-3 assessed as ertapenem MIC at 4 ug/ml by broth microdilution method
[16] = Inhibition of Escherichia coli recombinant CMY-2 assessed as substrate nitrocefin degradation preincubated for 10 mins followed by substrate addition measured every 10 secs for 10 mins by spectrophotometric analysis; summary of the method: as §2

## O=C(O)C[C@@H]1CC[C@H](NC(=O)Cc2cccs2)B(O)O1 [VABORBACTAM]
Mus musculus
  Activity: Non-toxic
[1]
  half-life: 1.23 h
[2]
  MIC: 2 µg/mL
[3]
  MIC: 0.25 µg/mL
Klebsiella pneumoniae [4]
  MIC: ≤ 0.06 µg/mL
[5]
  MIC: 0.25 µg/mL
Klebsiella pneumoniae [6]
  MIC: ≤ 0.06 µg/mL
Klebsiella pneumoniae [7]
  MIC: ≤ 0.06 µg/mL
[8]
  Cmax: 22000 ng/mL
[9]
  Ki: 110 nM
Enterobacter cloacae [10]
  MIC: 4 µg/mL
[11]
  MIC: 4 µg/mL
Escherichia coli
  MIC: 4 µg/mL
[12]
  MIC: 0.5 µg/mL
[13]
  Vd: 0.48 L/kg
Enterobacter cloacae [14]
  MIC: 0.25 µg/mL
[15]
  MIC: 0.25 µg/mL
[16]
  Ki: 99 nM
